Results as given in ChEMBL document CHEMBL4020704, “Metabolite diversification by cultivation of the endophytic fungus Dothideomycete sp. in halogen containing media: Cultivation of terrestrial fungus in seawater” (Bioorg Med Chem, 2017).
In brackets after ≈: the same amount, converted by molar mass. Activity calls are given as the source filed them. The calls are words filed in the database; no cut-off is given here.

Test system: MOLT-3
Experiment: Cytotoxic activity against human MOLT3 cells by XTT assay
Format: functional, cell-based
Details: not given
How it was run: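 Non-adherent MOLT-3 leukemia cells, viability read by XTT assay. Etoposide served as reference drug. IC50 determined.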

SMILES | Activity
CO[C@@H](/C=C/C=C(\C)[C@H](O)[C@H](C)C(=O)O[C@H]1C[C@H](C)C[C@@H]2C=C[C@H](C)[C@](C)(C(=O)[C@H](O)CO)[C@@H]12)[C@@H](C)O | inactive
C[C@H]1C=C[C@H]2C[C@@](O)(CO)CC[C@@H]2[C@@]1(C)C(=O)CCO | inactive
C/C(=C\C=C\[C@H](O)[C@@H](C)O)[C@H](O)[C@H](C)C(=O)O[C@H]1C[C@H](CO)C[C@@H]2C=C[C@H](C)[C@](C)(C(=O)CCO)[C@@H]12 | inactive
C[C@H]1C=C[C@H]2C[C@@H](CO)C[C@H](O)[C@@H]2[C@@]1(C)C(=O)[C@H](O)CO | inactive
CC1=CC2=C(CC(C)C(=O)C[C@H](C)O)C(=O)[C@](C)(O)[C@@H](O)C2=CO1 (stereo partly specified) | inactive
CC1=CC2=C(C[C@@H](C)C3=CC(=O)CC(C)O3)C(=O)[C@](C)(O)[C@@H](O)C2=CO1 (stereo partly specified) | inactive

Test system: HuCC-A1
Experiment: Cytotoxic activity against human HuCCa1 cells by MTT assay
Format: functional, cell-based
Details: not given
How it was run: (§1)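 Adherent cancer cell lines, viability read by MTT assay. Doxorubicin served as reference drug for A549, HepG2 and HuCCA-1, and etoposide also for HepG2. IC50 determined.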

SMILES | Activity
CO[C@@H](/C=C/C=C(\C)[C@H](O)[C@H](C)C(=O)O[C@H]1C[C@H](C)C[C@@H]2C=C[C@H](C)[C@](C)(C(=O)[C@H](O)CO)[C@@H]12)[C@@H](C)O | inactive
C[C@H]1C=C[C@H]2C[C@@](O)(CO)CC[C@@H]2[C@@]1(C)C(=O)CCO | inactive
C/C(=C\C=C\[C@H](O)[C@@H](C)O)[C@H](O)[C@H](C)C(=O)O[C@H]1C[C@H](CO)C[C@@H]2C=C[C@H](C)[C@](C)(C(=O)CCO)[C@@H]12 | inactive
C[C@H]1C=C[C@H]2C[C@@H](CO)C[C@H](O)[C@@H]2[C@@]1(C)C(=O)[C@H](O)CO | inactive
CC1=CC2=C(CC(C)C(=O)C[C@H](C)O)C(=O)[C@](C)(O)[C@@H](O)C2=CO1 (stereo partly specified) | inactive
CC1=CC2=C(C[C@@H](C)C3=CC(=O)CC(C)O3)C(=O)[C@](C)(O)[C@@H](O)C2=CO1 (stereo partly specified) | inactive

Test system: Escherichia coli
Experiment: Antibacterial activity against Escherichia coli after 20 hrs by broth microdilution method
Format: functional
Details: not given
How it was run: (§2)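 Compounds dissolved in DMSO and two-fold serially diluted in 96-well plates, with final DMSO ≤0.5% (v/v). Inocula prepared in normal saline and adjusted to 0.5 McFarland turbidity. Plates incubated at 36 °C for 20 h, then absorbance read at 600 nm. MIC taken as the lowest concentration inhibiting growth.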

SMILES | Activity
CO[C@@H](/C=C/C=C(\C)[C@H](O)[C@H](C)C(=O)O[C@H]1C[C@H](C)C[C@@H]2C=C[C@H](C)[C@](C)(C(=O)[C@H](O)CO)[C@@H]12)[C@@H](C)O | inactive
C[C@H]1C=C[C@H]2C[C@@](O)(CO)CC[C@@H]2[C@@]1(C)C(=O)CCO | inactive
C/C(=C\C=C\[C@H](O)[C@@H](C)O)[C@H](O)[C@H](C)C(=O)O[C@H]1C[C@H](CO)C[C@@H]2C=C[C@H](C)[C@](C)(C(=O)CCO)[C@@H]12 | inactive
C[C@H]1C=C[C@H]2C[C@@H](CO)C[C@H](O)[C@@H]2[C@@]1(C)C(=O)[C@H](O)CO | inactive
CC1=CC2=C(CC(C)C(=O)C[C@H](C)O)C(=O)[C@](C)(O)[C@@H](O)C2=CO1 (stereo partly specified) | inactive
CC1=CC2=C(C[C@@H](C)C3=CC(=O)CC(C)O3)C(=O)[C@](C)(O)[C@@H](O)C2=CO1 (stereo partly specified) | inactive

Test system: Enterococcus faecalis
Experiment: Antibacterial activity against Enterococcus faecalis after 20 hrs by broth microdilution method
Format: functional
Details: not given
How it was run: as §2

SMILES | Activity
CO[C@@H](/C=C/C=C(\C)[C@H](O)[C@H](C)C(=O)O[C@H]1C[C@H](C)C[C@@H]2C=C[C@H](C)[C@](C)(C(=O)[C@H](O)CO)[C@@H]12)[C@@H](C)O | inactive
C[C@H]1C=C[C@H]2C[C@@](O)(CO)CC[C@@H]2[C@@]1(C)C(=O)CCO | inactive
C/C(=C\C=C\[C@H](O)[C@@H](C)O)[C@H](O)[C@H](C)C(=O)O[C@H]1C[C@H](CO)C[C@@H]2C=C[C@H](C)[C@](C)(C(=O)CCO)[C@@H]12 | inactive
C[C@H]1C=C[C@H]2C[C@@H](CO)C[C@H](O)[C@@H]2[C@@]1(C)C(=O)[C@H](O)CO | inactive
CC1=CC2=C(CC(C)C(=O)C[C@H](C)O)C(=O)[C@](C)(O)[C@@H](O)C2=CO1 (stereo partly specified) | inactive
CC1=CC2=C(C[C@@H](C)C3=CC(=O)CC(C)O3)C(=O)[C@](C)(O)[C@@H](O)C2=CO1 (stereo partly specified) | inactive

Test system: Shigella flexneri
Experiment: Antibacterial activity against Shigella flexneri after 20 hrs by broth microdilution method
Format: functional
Details: not given
How it was run: as §2

SMILES | Activity
CO[C@@H](/C=C/C=C(\C)[C@H](O)[C@H](C)C(=O)O[C@H]1C[C@H](C)C[C@@H]2C=C[C@H](C)[C@](C)(C(=O)[C@H](O)CO)[C@@H]12)[C@@H](C)O | inactive
C[C@H]1C=C[C@H]2C[C@@](O)(CO)CC[C@@H]2[C@@]1(C)C(=O)CCO | inactive
C/C(=C\C=C\[C@H](O)[C@@H](C)O)[C@H](O)[C@H](C)C(=O)O[C@H]1C[C@H](CO)C[C@@H]2C=C[C@H](C)[C@](C)(C(=O)CCO)[C@@H]12 | inactive
C[C@H]1C=C[C@H]2C[C@@H](CO)C[C@H](O)[C@@H]2[C@@]1(C)C(=O)[C@H](O)CO | inactive
CC1=CC2=C(CC(C)C(=O)C[C@H](C)O)C(=O)[C@](C)(O)[C@@H](O)C2=CO1 (stereo partly specified) | inactive
CC1=CC2=C(C[C@@H](C)C3=CC(=O)CC(C)O3)C(=O)[C@](C)(O)[C@@H](O)C2=CO1 (stereo partly specified) | inactive

Test system: Staphylococcus epidermidis
Experiment: Antibacterial activity against Staphylococcus epidermidis after 20 hrs by broth microdilution method
Format: functional
Details: not given
How it was run: as §2

MIC [µg/mL] | SMILES | Activity
100 (≈ 191 µM) | CO[C@@H](/C=C/C=C(\C)[C@H](O)[C@H](C)C(=O)O[C@H]1C[C@H](C)C[C@@H]2C=C[C@H](C)[C@](C)(C(=O)[C@H](O)CO)[C@@H]12)[C@@H](C)O | 
 | C[C@H]1C=C[C@H]2C[C@@](O)(CO)CC[C@@H]2[C@@]1(C)C(=O)CCO | inactive
 | C/C(=C\C=C\[C@H](O)[C@@H](C)O)[C@H](O)[C@H](C)C(=O)O[C@H]1C[C@H](CO)C[C@@H]2C=C[C@H](C)[C@](C)(C(=O)CCO)[C@@H]12 | inactive
 | C[C@H]1C=C[C@H]2C[C@@H](CO)C[C@H](O)[C@@H]2[C@@]1(C)C(=O)[C@H](O)CO | inactive
 | CC1=CC2=C(CC(C)C(=O)C[C@H](C)O)C(=O)[C@](C)(O)[C@@H](O)C2=CO1 (stereo partly specified) | inactive
 | CC1=CC2=C(C[C@@H](C)C3=CC(=O)CC(C)O3)C(=O)[C@](C)(O)[C@@H](O)C2=CO1 (stereo partly specified) | inactive

Test system: Staphylococcus aureus
Experiment: Antibacterial activity against Staphylococcus aureus after 20 hrs by broth microdilution method
Format: functional
Details: not given
How it was run: as §2

MIC [µg/mL] | SMILES | Activity
100 (≈ 191 µM) | CO[C@@H](/C=C/C=C(\C)[C@H](O)[C@H](C)C(=O)O[C@H]1C[C@H](C)C[C@@H]2C=C[C@H](C)[C@](C)(C(=O)[C@H](O)CO)[C@@H]12)[C@@H](C)O | 
 | C[C@H]1C=C[C@H]2C[C@@](O)(CO)CC[C@@H]2[C@@]1(C)C(=O)CCO | inactive
 | C/C(=C\C=C\[C@H](O)[C@@H](C)O)[C@H](O)[C@H](C)C(=O)O[C@H]1C[C@H](CO)C[C@@H]2C=C[C@H](C)[C@](C)(C(=O)CCO)[C@@H]12 | inactive
 | C[C@H]1C=C[C@H]2C[C@@H](CO)C[C@H](O)[C@@H]2[C@@]1(C)C(=O)[C@H](O)CO | inactive
 | CC1=CC2=C(CC(C)C(=O)C[C@H](C)O)C(=O)[C@](C)(O)[C@@H](O)C2=CO1 (stereo partly specified) | inactive
 | CC1=CC2=C(C[C@@H](C)C3=CC(=O)CC(C)O3)C(=O)[C@](C)(O)[C@@H](O)C2=CO1 (stereo partly specified) | inactive

Test system: Pseudomonas aeruginosa
Experiment: Antibacterial activity against Pseudomonas aeruginosa after 20 hrs by broth microdilution method
Format: functional
Details: not given
How it was run: as §2

SMILES | Activity
CO[C@@H](/C=C/C=C(\C)[C@H](O)[C@H](C)C(=O)O[C@H]1C[C@H](C)C[C@@H]2C=C[C@H](C)[C@](C)(C(=O)[C@H](O)CO)[C@@H]12)[C@@H](C)O | inactive
C[C@H]1C=C[C@H]2C[C@@](O)(CO)CC[C@@H]2[C@@]1(C)C(=O)CCO | inactive
C/C(=C\C=C\[C@H](O)[C@@H](C)O)[C@H](O)[C@H](C)C(=O)O[C@H]1C[C@H](CO)C[C@@H]2C=C[C@H](C)[C@](C)(C(=O)CCO)[C@@H]12 | inactive
C[C@H]1C=C[C@H]2C[C@@H](CO)C[C@H](O)[C@@H]2[C@@]1(C)C(=O)[C@H](O)CO | inactive
CC1=CC2=C(CC(C)C(=O)C[C@H](C)O)C(=O)[C@](C)(O)[C@@H](O)C2=CO1 (stereo partly specified) | inactive
CC1=CC2=C(C[C@@H](C)C3=CC(=O)CC(C)O3)C(=O)[C@](C)(O)[C@@H](O)C2=CO1 (stereo partly specified) | inactive

Test system: Bacillus cereus
Experiment: Antibacterial activity against Bacillus cereus after 20 hrs by broth microdilution method
Format: functional
Details: not given
How it was run: as §2

MIC [µg/mL] | SMILES | Activity
100 (≈ 191 µM) | CO[C@@H](/C=C/C=C(\C)[C@H](O)[C@H](C)C(=O)O[C@H]1C[C@H](C)C[C@@H]2C=C[C@H](C)[C@](C)(C(=O)[C@H](O)CO)[C@@H]12)[C@@H](C)O | 
 | C[C@H]1C=C[C@H]2C[C@@](O)(CO)CC[C@@H]2[C@@]1(C)C(=O)CCO | inactive
 | C/C(=C\C=C\[C@H](O)[C@@H](C)O)[C@H](O)[C@H](C)C(=O)O[C@H]1C[C@H](CO)C[C@@H]2C=C[C@H](C)[C@](C)(C(=O)CCO)[C@@H]12 | inactive
 | C[C@H]1C=C[C@H]2C[C@@H](CO)C[C@H](O)[C@@H]2[C@@]1(C)C(=O)[C@H](O)CO | inactive
 | CC1=CC2=C(CC(C)C(=O)C[C@H](C)O)C(=O)[C@](C)(O)[C@@H](O)C2=CO1 (stereo partly specified) | inactive
 | CC1=CC2=C(C[C@@H](C)C3=CC(=O)CC(C)O3)C(=O)[C@](C)(O)[C@@H](O)C2=CO1 (stereo partly specified) | inactive

Test system: Salmonella typhimurium
Experiment: Antibacterial activity against Salmonella typhimurium after 20 hrs by broth microdilution method
Format: functional
Details: Salmonella enterica subsp. enterica serovar Typhimurium
How it was run: as §2

SMILES | Activity
CO[C@@H](/C=C/C=C(\C)[C@H](O)[C@H](C)C(=O)O[C@H]1C[C@H](C)C[C@@H]2C=C[C@H](C)[C@](C)(C(=O)[C@H](O)CO)[C@@H]12)[C@@H](C)O | inactive
C[C@H]1C=C[C@H]2C[C@@](O)(CO)CC[C@@H]2[C@@]1(C)C(=O)CCO | inactive
C/C(=C\C=C\[C@H](O)[C@@H](C)O)[C@H](O)[C@H](C)C(=O)O[C@H]1C[C@H](CO)C[C@@H]2C=C[C@H](C)[C@](C)(C(=O)CCO)[C@@H]12 | inactive
C[C@H]1C=C[C@H]2C[C@@H](CO)C[C@H](O)[C@@H]2[C@@]1(C)C(=O)[C@H](O)CO | inactive
CC1=CC2=C(CC(C)C(=O)C[C@H](C)O)C(=O)[C@](C)(O)[C@@H](O)C2=CO1 (stereo partly specified) | inactive
CC1=CC2=C(C[C@@H](C)C3=CC(=O)CC(C)O3)C(=O)[C@](C)(O)[C@@H](O)C2=CO1 (stereo partly specified) | inactive

Test system: HepG2
Experiment: Cytotoxic activity against human HepG2 cells by MTT assay
Format: functional, cell-based
Details: not given
How it was run: as §1

SMILES | Activity
CO[C@@H](/C=C/C=C(\C)[C@H](O)[C@H](C)C(=O)O[C@H]1C[C@H](C)C[C@@H]2C=C[C@H](C)[C@](C)(C(=O)[C@H](O)CO)[C@@H]12)[C@@H](C)O | inactive
C[C@H]1C=C[C@H]2C[C@@](O)(CO)CC[C@@H]2[C@@]1(C)C(=O)CCO | inactive
C/C(=C\C=C\[C@H](O)[C@@H](C)O)[C@H](O)[C@H](C)C(=O)O[C@H]1C[C@H](CO)C[C@@H]2C=C[C@H](C)[C@](C)(C(=O)CCO)[C@@H]12 | inactive
C[C@H]1C=C[C@H]2C[C@@H](CO)C[C@H](O)[C@@H]2[C@@]1(C)C(=O)[C@H](O)CO | inactive
CC1=CC2=C(CC(C)C(=O)C[C@H](C)O)C(=O)[C@](C)(O)[C@@H](O)C2=CO1 (stereo partly specified) | inactive
CC1=CC2=C(C[C@@H](C)C3=CC(=O)CC(C)O3)C(=O)[C@](C)(O)[C@@H](O)C2=CO1 (stereo partly specified) | inactive
